Laboratory results published in paper PMC7318171 (Journal of Clinical Pharmacology, 2020).

Columns and labels:
[1] = cited from earlier work
[2] = Fraction unbound in plasma; assay type: in vitro ADME; conditions: human
Absolute bioavailability = assay type: in vivo; conditions: human, plasma
[3] = Rifampin interaction study; assay type: in vivo, human
Method in brief: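 Single oral 200‑mg dose given alone and again with rifampin 600 mg once daily. Plasma levels of parent and active metabolites were measured in both arms, and mean concentration–time profiles are shown with SDs. Cmax and AUC0‑∞ were taken, with Tmax as median (min‑max). The interaction was expressed as with/without‑rifampin ratios of AUC0‑∞ and Cmax.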

[4] = target: T1, organic cation transporter 1 (Homo sapiens, UniProt O15245); assay: Hepatic uptake transporter substrate assessment, OCT1; assay type: in vitro ADME
T1 sequence (O15245 1-554): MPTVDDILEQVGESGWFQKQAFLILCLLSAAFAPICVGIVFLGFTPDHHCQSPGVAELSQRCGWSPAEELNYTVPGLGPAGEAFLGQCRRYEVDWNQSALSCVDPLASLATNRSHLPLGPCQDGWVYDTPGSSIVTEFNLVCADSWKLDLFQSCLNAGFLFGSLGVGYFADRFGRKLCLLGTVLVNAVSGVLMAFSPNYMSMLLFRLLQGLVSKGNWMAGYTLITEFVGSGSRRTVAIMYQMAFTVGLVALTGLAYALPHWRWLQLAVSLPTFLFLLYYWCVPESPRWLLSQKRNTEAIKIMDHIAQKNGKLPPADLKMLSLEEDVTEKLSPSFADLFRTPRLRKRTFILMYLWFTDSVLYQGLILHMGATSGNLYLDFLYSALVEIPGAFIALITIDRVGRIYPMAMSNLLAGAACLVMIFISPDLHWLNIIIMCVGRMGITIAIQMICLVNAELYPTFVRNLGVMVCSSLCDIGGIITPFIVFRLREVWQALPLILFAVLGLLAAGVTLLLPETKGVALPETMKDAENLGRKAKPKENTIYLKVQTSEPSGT

[5] = Biopharmaceutic properties; assay type: physicochemical
[6] = target: T2, organic anion–transporting polypeptide 1B3 (Homo sapiens, UniProt Q9NPD5); assay: Hepatic uptake transporter substrate assessment, OATP1B3; assay type: in vitro ADME
T2 sequence (Q9NPD5 1-702): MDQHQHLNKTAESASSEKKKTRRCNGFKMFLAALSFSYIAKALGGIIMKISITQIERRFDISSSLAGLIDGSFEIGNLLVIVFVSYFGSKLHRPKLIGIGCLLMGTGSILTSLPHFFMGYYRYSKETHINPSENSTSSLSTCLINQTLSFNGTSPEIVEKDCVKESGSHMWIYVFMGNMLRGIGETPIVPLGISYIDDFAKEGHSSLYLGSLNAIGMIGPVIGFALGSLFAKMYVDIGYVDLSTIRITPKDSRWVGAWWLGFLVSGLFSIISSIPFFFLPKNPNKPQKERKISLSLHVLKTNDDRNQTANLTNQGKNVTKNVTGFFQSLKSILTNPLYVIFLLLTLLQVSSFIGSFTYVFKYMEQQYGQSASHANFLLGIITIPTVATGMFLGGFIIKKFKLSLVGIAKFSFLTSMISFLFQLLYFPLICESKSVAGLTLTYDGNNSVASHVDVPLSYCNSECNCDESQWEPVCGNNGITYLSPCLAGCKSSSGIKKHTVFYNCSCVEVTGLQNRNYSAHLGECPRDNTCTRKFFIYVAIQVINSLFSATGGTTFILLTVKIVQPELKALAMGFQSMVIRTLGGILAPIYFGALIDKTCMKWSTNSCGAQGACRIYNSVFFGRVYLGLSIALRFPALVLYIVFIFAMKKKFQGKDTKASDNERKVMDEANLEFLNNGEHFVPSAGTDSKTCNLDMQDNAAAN

[7] = PBPK model input and disposition parameters
[8] = cited from earlier work; remark: listed apart in the source
[9] = Mass balance study with 14C-labeled abemaciclib; assay type: in vivo, human
P‐glycoprotein = P‐glycoprotein (Homo sapiens, UniProt P08183); assay: Efflux transporter substrate assessment in vitro, P-glycoprotein; assay type: in vitro ADME
CDK4/cyclin D1 = conditions: read-out: CDK4/cyclin D1 half‐maximal inhibitory concentration, mean ± SD; measured in vitro; cited from earlier work
[10] = Measured physicochemical properties
[11] = Clarithromycin interaction study; assay type: in vivo; conditions: both, human, plasma, po, 50 mg
[12] = target: T3, organic anion–transporting polypeptide 1B1 (Homo sapiens, UniProt Q9Y6L6); assay: Hepatic uptake transporter substrate assessment, OATP1B1; assay type: in vitro ADME
T3 sequence (Q9Y6L6 1-691): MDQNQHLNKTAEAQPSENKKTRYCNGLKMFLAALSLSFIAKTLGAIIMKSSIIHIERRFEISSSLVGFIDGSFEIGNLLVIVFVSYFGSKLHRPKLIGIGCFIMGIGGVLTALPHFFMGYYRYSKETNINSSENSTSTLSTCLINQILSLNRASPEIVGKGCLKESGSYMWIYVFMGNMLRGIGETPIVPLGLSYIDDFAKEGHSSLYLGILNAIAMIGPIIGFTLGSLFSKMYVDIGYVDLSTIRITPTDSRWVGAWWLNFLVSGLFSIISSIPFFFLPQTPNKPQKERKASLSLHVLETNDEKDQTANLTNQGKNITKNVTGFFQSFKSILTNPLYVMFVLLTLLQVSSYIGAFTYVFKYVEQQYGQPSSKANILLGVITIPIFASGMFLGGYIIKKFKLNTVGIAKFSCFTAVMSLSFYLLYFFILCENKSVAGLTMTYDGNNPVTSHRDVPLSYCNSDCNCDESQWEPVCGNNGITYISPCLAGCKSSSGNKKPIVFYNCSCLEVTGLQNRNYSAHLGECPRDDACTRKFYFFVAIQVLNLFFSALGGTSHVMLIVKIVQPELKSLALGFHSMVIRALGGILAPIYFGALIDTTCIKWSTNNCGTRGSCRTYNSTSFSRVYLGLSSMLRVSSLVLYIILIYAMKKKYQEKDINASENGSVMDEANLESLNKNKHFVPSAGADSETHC

[13] = target: T4, breast cancer resistance protein (Homo sapiens, UniProt Q9UNQ0); assay: Efflux transporter substrate assessment in vitro, BCRP; assay type: in vitro ADME
T4 sequence (Q9UNQ0 1-655): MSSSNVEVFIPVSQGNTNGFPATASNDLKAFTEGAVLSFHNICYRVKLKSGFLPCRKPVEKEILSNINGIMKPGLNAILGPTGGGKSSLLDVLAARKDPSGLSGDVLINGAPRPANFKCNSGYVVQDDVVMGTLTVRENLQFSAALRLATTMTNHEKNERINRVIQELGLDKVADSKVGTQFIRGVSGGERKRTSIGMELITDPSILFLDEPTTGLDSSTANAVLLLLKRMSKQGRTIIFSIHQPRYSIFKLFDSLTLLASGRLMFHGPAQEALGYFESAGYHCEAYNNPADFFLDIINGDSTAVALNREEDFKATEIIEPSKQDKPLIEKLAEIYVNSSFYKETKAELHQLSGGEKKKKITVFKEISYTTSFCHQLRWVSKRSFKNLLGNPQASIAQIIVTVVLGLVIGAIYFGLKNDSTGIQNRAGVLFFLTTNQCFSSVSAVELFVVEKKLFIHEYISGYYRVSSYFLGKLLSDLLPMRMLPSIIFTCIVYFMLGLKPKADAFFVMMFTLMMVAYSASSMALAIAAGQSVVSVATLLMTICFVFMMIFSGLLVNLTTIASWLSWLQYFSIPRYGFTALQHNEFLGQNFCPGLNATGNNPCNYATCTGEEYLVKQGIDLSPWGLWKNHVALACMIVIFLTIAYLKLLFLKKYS

[14] = both, human, plasma, po, 200 mg

P‐glycoprotein, sequence (P08183 whole entry): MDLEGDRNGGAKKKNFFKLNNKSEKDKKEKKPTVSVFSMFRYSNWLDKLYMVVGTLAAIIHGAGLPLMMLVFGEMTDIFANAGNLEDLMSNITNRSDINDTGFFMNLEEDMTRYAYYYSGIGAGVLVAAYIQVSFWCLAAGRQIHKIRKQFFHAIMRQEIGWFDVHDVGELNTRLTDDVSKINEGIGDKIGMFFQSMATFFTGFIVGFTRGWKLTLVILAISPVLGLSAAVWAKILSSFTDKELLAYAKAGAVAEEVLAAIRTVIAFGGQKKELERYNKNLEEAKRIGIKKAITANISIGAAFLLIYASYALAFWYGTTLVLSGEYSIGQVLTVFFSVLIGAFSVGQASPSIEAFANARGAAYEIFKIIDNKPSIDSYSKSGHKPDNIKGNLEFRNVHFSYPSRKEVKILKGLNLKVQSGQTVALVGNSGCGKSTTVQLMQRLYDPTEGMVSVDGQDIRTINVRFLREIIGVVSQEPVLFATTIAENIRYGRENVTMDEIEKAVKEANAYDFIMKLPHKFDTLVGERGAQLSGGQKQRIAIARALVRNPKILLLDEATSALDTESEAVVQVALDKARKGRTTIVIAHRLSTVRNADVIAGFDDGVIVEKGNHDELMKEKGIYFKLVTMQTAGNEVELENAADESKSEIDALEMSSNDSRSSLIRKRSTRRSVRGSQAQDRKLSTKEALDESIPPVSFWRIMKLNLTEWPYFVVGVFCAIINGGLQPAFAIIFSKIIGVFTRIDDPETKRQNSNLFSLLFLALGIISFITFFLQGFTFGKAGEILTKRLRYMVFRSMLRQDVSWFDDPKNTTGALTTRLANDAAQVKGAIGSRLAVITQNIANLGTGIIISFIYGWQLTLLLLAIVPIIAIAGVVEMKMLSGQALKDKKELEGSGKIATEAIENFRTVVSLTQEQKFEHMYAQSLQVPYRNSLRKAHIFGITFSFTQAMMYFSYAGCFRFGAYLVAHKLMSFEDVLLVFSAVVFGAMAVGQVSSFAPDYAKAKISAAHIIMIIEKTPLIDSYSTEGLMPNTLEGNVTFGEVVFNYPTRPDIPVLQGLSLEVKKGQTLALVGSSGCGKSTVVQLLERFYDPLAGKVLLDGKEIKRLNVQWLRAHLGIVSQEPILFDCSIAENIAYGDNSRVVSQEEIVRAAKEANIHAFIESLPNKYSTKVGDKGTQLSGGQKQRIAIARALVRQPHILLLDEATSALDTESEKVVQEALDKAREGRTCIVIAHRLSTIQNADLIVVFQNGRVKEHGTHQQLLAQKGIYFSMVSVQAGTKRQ

Cc1ncc2n1-c1ccc(Cl)cc1C(c1ccccc1F)=NC2 [Midazolam]
increase in AUC extrapolated to infinity ([1]; IV midazolam with clarithromycin): 3.5 fold

COc1ccccc1Oc1c(NS(=O)(=O)c2ccc(C(C)(C)C)cc2)nc(-c2ncccn2)nc1OCCO [Bosentan]
Cmax ratio with and without ketoconazole ([1]; bosentan 125 mg BID 5 days, ketoconazole 200 mg QD): 1.62

CCN1CCN(Cc2ccc(Nc3ncc(F)c(-c4cc(F)c5nc(C)n(C(C)C)c5c4)n3)nc2)CC1 [Abemaciclib]
fraction unbound [2]: 0.0557 | half-life (Absolute bioavailability): 29.3 h | Vd (Absolute bioavailability; iv, 0.4 mg): 8.93 L/kg | clearance (Absolute bioavailability; iv, 0.4 mg): 400 mL/min | AUC [3, 14]: 4570 ng·h/mL | Cmax [3, 14]: 134 ng/mL | Tmax [3, 14]: 8 h | half-life [3, 14]: 25.2 h | decrease of AUC ([3]; with rifampin, observed): 95% | substrate of organic cation transporter 1 [4]: not substrates | permeability (in words) [5]: high permeability | solubility (in words) [5]: high solubility | substrate of organic anion–transporting polypeptide 1B3 [6]: not substrates | FG in the PBPK model ([7]; 200‐mg dose): 0.74 | FG (fraction escaping first‐pass metabolism in the gut), calculated ([7]; 200‐mg oral dose, equation 5): approximately 0.77 | FH (fraction escaping first‐pass metabolism in the liver) ([7]; 200‐mg oral dose, equations 2-4): 0.64 | increase of AUC by a high‐fat and high‐calorie meal ([8]; abemaciclib and active species): 9% | time of observed maximum plasma concentration ([8]; oral administration): […] | percentage of parent in feces ([9]; 14C study): 6.76% | radioactivity excreted in urine ([9]; human mass balance study): 4% | CL renal ([9]; human, urine, oral, 150 mg): 16.7 mL/min | Fa (fraction absorbed) ([9]; oral dose, estimated from mass balance study, equation 1): 0.91 | substrate of P‐glycoprotein (P‐glycoprotein): substrate | IC50 (CDK4/cyclin D1): […] | logP ([10]; octanol/water): 3.36 | pKa ([10]; pKa 2 (basic)): 4.48 | AUC [11]: 2230 ng·h/mL | Cmax [11]: 70 ng/mL | Tmax [11]: 4.03 h | half-life [11]: 28.8 h | substrate of organic anion–transporting polypeptide 1B1 [12]: not substrates | substrate of breast cancer resistance protein [13]: substrate
